# Bioassay records deposited in PubChem BioAssay by several laboratories.
# Shown are actives, neighbours in structure and some others; about 9.2% of the full set was active somewhere.
# Lung fibro prol: blocks proliferation of human lung fibroblasts. LL 47 human lung fibroblast viability, ATP luminescence; hits give low values. viability, % at 10 µM. 1.1% of 85,000 active. AID 719;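 active means viability at or below 50% in the single dose screen; inactive means viability above 50%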;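 further: compound exposure lasted 72 h before the ATP readout; 100% = median luminescence of untreated cell-only wells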
#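 Benchmarks: Cell-only wells, no compound | Test system: LL 47 human lung fibroblasts, passage 12 or lower | Input: 1,150 cells/well | Measured by: CellTiter-Glo luminescence measuring cellular ATP | Medium: IMEM, 15% FBS supplement | Schedule: Overnight attachment after seeding, then 72 h compound exposure at 37 °C | Doses: Compound addition at 0.1% DMSO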
# ERa SRC1 pot: enhances coactivator binding to human estrogen receptor alpha. TR-FRET ERalpha-LBD/SRC-Cy5 coactivator binding, 2 h; 100 = basal binding, no effect. coactivator binding (% of control), % at 25.6 µM. 1.3% of 86,000 active. AID 639; in the data active means activity above about 200%;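 further: binding measured in presence of low estradiol as agonist stimulus; 0% = peptide alone without receptor and 100% = receptor with peptide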
# H69AR growth 86K: blocks growth of human H69AR lung tumor cells; 6% of 85,000 active; viability, % at 10 µM; H69AR lung tumor viability, ATP luminescence, 72 h; hits give low values;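 active means viability at or below 40%; inactive means viability above 40%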;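 further: multidrug resistant small cell line overexpressing MRP-1 efflux transporter; 100% = mean luminescence of untreated control wells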
# HUVEC prolif 384: blocks proliferation of human endothelial cells; HUVEC proliferation, CellTiter-Glo luminescence, 72 h; hits give low values; viability, % at 10 µM (by protocol); 1.1% of 86,000 active; AID 648;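 active means viability at or below 30%; inactive means viability above 30%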;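 further: 100% = median luminescence of DMSO-only cell control wells on each plate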
# ERb coact inh: ER-beta (human) coactivator binding inhibition; Q92731; TR-FRET ER-beta LBD / SRC1-Cy5 peptide binding; receptor agonist-loaded with 1 µM estradiol; inhibition, % at 25.6 µM; 1.3% of 86,000 active; AID 633;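 active means compounds whose percent inhibition of the receptor-coactivator binding signal exceeds about 50% in the single-dose screen, limit read from the data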;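 further: 0% = receptor plus peptide wells without compound and 100% = peptide-only wells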
# Target sequence (Q92731 whole entry, looked up, the tested form may be a part): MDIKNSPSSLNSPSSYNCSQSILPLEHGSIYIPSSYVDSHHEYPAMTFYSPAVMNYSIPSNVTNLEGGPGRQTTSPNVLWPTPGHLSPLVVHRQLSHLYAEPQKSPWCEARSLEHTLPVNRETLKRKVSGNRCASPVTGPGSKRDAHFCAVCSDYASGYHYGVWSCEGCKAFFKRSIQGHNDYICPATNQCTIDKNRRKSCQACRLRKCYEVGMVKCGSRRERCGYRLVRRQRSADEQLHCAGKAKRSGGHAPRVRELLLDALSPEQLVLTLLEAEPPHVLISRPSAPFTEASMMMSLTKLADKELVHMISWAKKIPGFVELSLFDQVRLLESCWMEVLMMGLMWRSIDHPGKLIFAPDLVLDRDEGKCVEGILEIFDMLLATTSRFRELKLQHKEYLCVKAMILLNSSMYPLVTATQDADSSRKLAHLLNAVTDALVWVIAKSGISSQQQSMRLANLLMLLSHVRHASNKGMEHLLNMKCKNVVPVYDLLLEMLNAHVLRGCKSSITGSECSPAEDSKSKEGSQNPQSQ
# ERa SRC1 inh: ER-alpha (human) coactivator binding inhibition; P03372; TR-FRET ER-alpha LBD / SRC-1 peptide, estradiol-bound; 1.7% of 86,000 active; AID 629; inhibition, % at 25.6 µM; in the data active means inhibition above about 50%;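 further: 0% = receptor plus peptide control and 100% = peptide only without receptor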
# * hit, by the source's call; x = no result shown; + = active, no number; [ ] = remark or other dose.
SMILES,Lung fibro prol,ERa SRC1 pot,H69AR growth 86K,HUVEC prolif 384,ERb coact inh,ERa SRC1 inh
CCC(C)(C)n1nnnc1C(c1cc2cc(OC)ccc2[nH]c1=O)N1CCc2ccccc21 (configuration not stated),99.6,94.0,81.3,98.9,3.4,-1.0
COCCn1c(-c2ccc(OC)cc2)nc2oc3cc(OC)ccc3c(=O)c2c1=O,102.6,89.3,69.2,99.8,-16.3,14.2
COC(=O)c1ccccc1NC(=O)C1CC(=O)N(c2ccc(C)c(C)c2)C1 (configuration not stated),101.7,105.8,32.0*,95.5,-11.2,-0.4
OC1CCN(c2c3c(nc4cc(-c5ccc(F)cc5)nn24)CCC3)CC1,95.9,84.1,60.2,86.2,-0.7,1.2
O=C(NCc1ccccc1)C1CC2CCCC(C1)C2=O (configuration not stated),97.9,105.0,98.0,90.8,-10.3,-17.4
Cc1ccc(C2CC2C(=O)NNC(=S)Nc2cccc(Cl)c2)cc1 (configuration not stated),91.3,86.4,16.7*,69.1,-4.2,-3.2
CCCOc1ccc(N2C(=O)C3ON(c4ccccc4)C(CCC)C3C2=O)cc1 (configuration not stated),98.3,103.4,92.8,87.7,-1.9,7.8
Cc1ccc(Cl)cc1N1CCN(CC(=O)Nc2ccc(CN3CCCCC3)cc2)CC1,27.5*,101.8,2.9*,8.2*,-26.8,-20.6
CCCC1C2CN(C(C)C)CC=C2C(C#N)=C(N)C1(C#N)C#N (configuration not stated),97.3,163.7,21.3*,93.5,-4.1,-10.6
Cc1cccc(Nc2nc(-c3ccccn3)cs2)n1,68.9,99.9,3.9*,60.3,-0.7,-4.3
S=C(c1ccc(-c2cc(Cl)ccc2Cl)o1)N1CCOCC1,86.5,82.8,91.8,80.7,-5.4,-11.8
Cn1c(=O)oc2cc(S(=O)(=O)N3CCCC(C(=O)Nc4ccc5c(c4)OCCO5)C3)ccc21 (configuration not stated),104.3,122.7,91.1,104.2,-6.5,-4.6
COC(=O)C(CC(=O)c1ccc(Br)cc1)n1ccnc1 (configuration not stated),28.3*,98.2,88.0,68.7,-8.4,-7.4
CN(C(=O)c1cccc(C#N)c1)c1nnc(-c2cnccn2)s1,100.9,101.2,95.3,86.6,7.8,8.7
CCOC(=O)N1CCC(NC(=O)c2cc3cc4cc(OC)ccc4nc3o2)CC1,91.0,112.4,37.5*,91.8,1.3,-0.1
Cc1nc(SCC(=O)Nc2ccccc2)c2oc3ccccc3c2n1,90.5,552.0*[fluorescence artefact?],12.0*,47.0,53.3*[fluorescence artefact?],55.2*[fluorescence artefact?]
CCN(CC)c1ccc2cc(-c3nc4ccccc4n3C)c(=O)oc2c1,50.7,123.8,20.3*,20.8*,3.0,-9.8
Cc1cc(C)nc(SCC(=O)Oc2ccc3oc(=O)cc(C)c3c2)n1,103.9,81.7,91.5,83.5,-6.5,-5.2
CCCNC(=O)Cn1cnc2sc(C(=O)NCCN(CC)CC)c(C)c2c1=O,100.3,99.3,96.7,99.5,-3.8,-10.3
COCCCNC(=O)CS(=O)(=O)Cc1nc(-c2cccc(OC)c2)oc1C,x,104.8,99.6,97.9,-4.2,-2.7
COc1ccc(NC(=O)CSc2nc3c(c(=O)n2-c2ccccc2)SCC3)c(OC)c1,76.1,95.6,8.2*,69.8,-5.3,1.4
O=C(O)C1CC(=O)N(c2ccc(F)cc2)C1 (configuration not stated),100.6,130.7,103.8,98.8,-0.8,5.0
CCOc1ccc(-c2nnc3sc(-c4c(OC)cccc4OC)nn23)cc1,74.5,184.5,34.7*,73.1,31.0,34.9
Cc1ccc(C(=O)CSC2=C(C#N)C(c3ccco3)CC(=O)N2)c(C)c1 (configuration not stated),91.3,69.0,83.5,87.6,63.7*,60.3*
O=C(O)C(=O)/C(=C\c1cccc2ccccc12)c1ccc2ccccc2n1,92.0,78.4,18.1*,67.8,-4.1,2.1
SMILES,Lung fibro prol,ERa SRC1 pot,H69AR growth 86K,HUVEC prolif 384,ERb coact inh,ERa SRC1 inh
CCOC(=O)CNC(=O)C(Cc1ccccc1)NS(=O)(=O)c1ccc2c(c1)CCC(=O)N2 (configuration not stated),97.8,100.7,98.7,106.7,85.9*,-3.0
COCCNC(=O)CNS(=O)(=O)c1ccc2nc(C)sc2c1,102.2,125.4,95.7,99.1,-6.1,2.5
COc1ccccc1CC(=O)N1CCCc2ccccc21,98.2,115.1,105.3,96.6,-5.4,-1.3
Cc1cc(C)c(C(=O)CSc2nnc(-c3ccccc3Br)o2)cc1C,94.0,273.4*[fluorescence artefact?],72.2,62.2,16.7,3.6
COc1ccccc1C1CC(=O)NC(SCC(=O)Nc2ccccc2)=C1C#N (configuration not stated),96.0,106.2,80.1,100.6,-1.6,7.7
COc1cc(C(=O)Nc2ccncc2)cc(OC)c1OC,93.7,109.6,77.4,91.1,-7.3,1.2
N#Cc1ncc(C(F)(F)F)cc1Sc1ccc(N)cc1,93.8,94.9,36.1*,89.1,3.5,-3.2
CC(c1ccco1)N(C(=O)C12CC3CC(CC(C)(C3)C1)C2)c1ccccn1 (configuration not stated),98.2,107.6,93.0,112.8,-12.9,-5.6
O=C(CN1CCOCC1)Nc1nc2ccc(Br)cc2s1,101.7,90.8,79.2,92.5,-7.4,-4.7
C=CCOc1nc(N(C)C)nc(N(C)C)n1,96.0,113.8,92.9,106.7,-8.7,-5.6
O=C(Nc1cnn(C23CC4CC(CC(C4)C2)C3)c1)c1cnn2c(C(F)(F)F)cc(-c3ccco3)nc12,76.5,172.6,89.5,79.7,60.4*,80.8*
CC(=O)C1=C(O)C(=O)N(CCCCCC(=O)O)C1c1ccc(N(C)C)cc1 (configuration not stated),103.0,117.6,91.8,102.3,0.2,-34.8
Clc1ccc(-c2ccc(-c3nn4c(-c5ccco5)nnc4s3)o2)cc1,89.3,123.5,26.3*,83.4,45.8,74.2*
O=C(O)C(=O)/C(=C\c1ccccc1)c1ccc2ccccc2n1,99.0,108.4,92.7,74.9,-1.8,3.9
CC(=O)Oc1c(Cl)c(N2CCOCC2)c(OC(C)=O)c2ccccc12,101.0,92.4,1.9*,85.4,-1.6,5.9
O=C(c1ccco1)N1CCN(C(c2coc3ccc(Cl)cc3c2=O)c2nnnn2C2CCCC2)CC1 (configuration not stated),86.2,92.3,14.3*,72.5,-11.4,-34.8
COc1cc2c(cc1OC)CN(C(=O)COc1ccc(C)c(C)c1)CC2,95.8,116.8,90.0,96.5,-1.1,-6.0
CS(=O)(=O)N1CCN(c2ccc(NC(=O)C(c3ccccc3)c3ccccc3)cc2)CC1,94.5,89.8,87.0,94.7,-28.3,-13.8
Nc1nc(OCC(F)(F)F)cc(Oc2ccccc2F)n1,x,104.7,36.3*,84.7,-6.2,-2.3
CCn1c2ccccc2c2cc(NC(=O)C3CCN(S(=O)(=O)c4cccs4)CC3)ccc21,92.4,199.7,21.0*,39.0,10.2,-5.7
O=C(NCSc1ccnc(SCNC(=O)c2ccccc2)n1)c1ccccc1,99.5,252.2*,98.7,90.5,10.3,-6.3
CCOC(=O)c1sc(NC(=O)CSc2nnnn2-c2ccc(C)cc2C)nc1C,99.6,164.2,83.9,25.1*,3.6,-2.2
